In test [1] the target is T1, Growth hormone secretagogue receptor type 1 (Homo sapiens, UniProt Q92847). Kind of test: Inhibition of human GHS-R1a.
Test [2] deals with T1, Growth hormone secretagogue receptor type 1. In words: Agonist activity at human GHS-R1a assessed as maximum activation at 10 uM relative to ghrelin by aequorin assay. The format is functional. The procedure, abridged:
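Agonist mode of the hGHS-R1a aequorin bioluminescence assay. Compound tested up to a maximum of 10 μM. Peak response is expressed as maximum % activation relative to ghrelin. Values are means of two or three experiments.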

Test [3] shares this target. Kind of test: Inhibition of human GHS-R1a at 6.25 uM.
Test [4] has the same target. Kind of test: Displacement of [35S]MK0677 from human GHS-R1a. The gist of the method: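 Competitive binding at GHS-R1a using [35S]-MK-0677 as the radiolabeled probe. IC50 values are means of two or three experiments.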
For test [5] the target is unchanged. Kind of test: Antagonist activity at human GHS-R1a expressed in HEK293 cells assessed as inhibition of ghrelin-stimulated intracellular calcium mobilization. Type of test: functional, cell-based. In general terms: Calcium assays in cells follow changes in intracellular calcium, usually with a dye or a luminescent sensor.
The target in test [6] is T2, Beta-3 adrenergic receptor (Homo sapiens, UniProt P13945). Kind of test: Agonist activity at human adrenergic beta3 receptor. Type of test: functional.
T2 sequence (P13945 whole entry): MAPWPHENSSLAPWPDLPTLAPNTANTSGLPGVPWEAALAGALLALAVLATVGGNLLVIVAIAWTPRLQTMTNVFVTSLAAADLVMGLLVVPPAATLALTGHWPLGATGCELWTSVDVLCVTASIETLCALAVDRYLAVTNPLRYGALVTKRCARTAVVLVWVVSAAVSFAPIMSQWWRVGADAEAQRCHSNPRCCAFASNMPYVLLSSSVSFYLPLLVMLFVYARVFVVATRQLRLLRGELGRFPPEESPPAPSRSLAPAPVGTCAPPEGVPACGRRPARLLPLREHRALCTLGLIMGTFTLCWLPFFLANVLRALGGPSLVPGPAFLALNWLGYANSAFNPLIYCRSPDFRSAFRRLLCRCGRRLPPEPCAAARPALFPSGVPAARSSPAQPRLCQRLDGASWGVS
In test [7] the target is T2, Beta-3 adrenergic receptor. In words: Inhibition of human adrenergic beta3 receptor.

Results on 32 molecules are retold here after ChEMBL document CHEMBL1154292, “Discovery and optimization of novel 4-[(aminocarbonyl)amino]-N-[4-(2-aminoethyl)phenyl]benzenesulfonamide ghrelin receptor antagonists” (Bioorg Med Chem Lett, 2009).

The structures appear in SMILES notation.

T1 sequence (Q92847 whole entry): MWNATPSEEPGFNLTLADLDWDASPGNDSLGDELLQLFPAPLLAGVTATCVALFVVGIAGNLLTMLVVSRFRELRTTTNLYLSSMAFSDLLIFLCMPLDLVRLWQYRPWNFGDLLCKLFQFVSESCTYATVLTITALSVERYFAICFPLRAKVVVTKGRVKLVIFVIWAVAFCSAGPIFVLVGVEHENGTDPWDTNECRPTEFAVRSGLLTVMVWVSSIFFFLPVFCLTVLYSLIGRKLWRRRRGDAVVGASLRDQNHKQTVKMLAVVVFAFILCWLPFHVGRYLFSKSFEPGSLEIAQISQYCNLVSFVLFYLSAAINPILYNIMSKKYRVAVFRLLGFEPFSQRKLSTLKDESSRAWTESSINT

As a reminder, the IC50 is the concentration that inhibits the measured activity by half. For the molecule `CC(C)c1ccc(NC(=O)Nc2ccc(S(=O)(=O)Nc3ccc(CC(C)(C)N)cc3)cc2)cc1`, in test [1], the IC50 was found to be 8 nM. The Activity in test [2] is 0%.
`CCCNC(=O)Nc1ccc(S(=O)(=O)Nc2ccc(CC(C)(C)N)cc2)cc1`: in test [1], 1650 nM corresponded to half-maximal inhibition (IC50). The Activity in test [2] was 1%.
For orientation: inhibition means the change of the read-out against control, counted positive when it falls. Low values mean a response near the control, high ones a response far below the control. The molecule `CCCCCCNC(=O)Nc1ccc(S(=O)(=O)Nc2ccc(CC(C)(C)O)cc2)cc1` displayed an inhibition in test [3] of 48%.
In the case of `CCCCCCNC(=O)Nc1ccc(S(=O)(=O)Nc2cccc(CCCN)c2)cc1`, in test [1], the IC50 worked out at 429 nM. Moreover, the Activity in test [2] was found to be 51%.
The molecule `CC(C)NC(=O)Nc1ccc(S(=O)(=O)Nc2ccc(CC(C)(C)N)cc2)cc1` returned an IC50 in test [1] of 846 nM. In addition, the Activity in test [2] was 1%.
Turning to `CCCCCCNC(=O)Nc1ccc(S(=O)(=O)Nc2ccc(CC(C)(C)NC[C@H](O)COc3ccc(O)cc3)cc2)cc1`, the IC50 was determined as 13 nM in test [4] and 40 nM in test [5].
`CC(C)(N)Cc1ccc(NS(=O)(=O)c2ccc(NC(=O)NCc3cccc4ccccc34)cc2)cc1` showed an IC50 in test [1] of 21 nM.
On to `CCCCc1ccc(NC(=O)Nc2ccc(S(=O)(=O)Nc3ccc(CC(C)(C)N)cc3)cc2)cc1`, for which the IC50 in test [1] was 28 nM. Moreover, the Activity in test [2] is 1%.
For `CCc1ccc(NC(=O)Nc2ccc(S(=O)(=O)Nc3ccc(CC(C)(C)N)cc3)cc2)cc1` the same measures were 14 nM and 1%.
The molecule `CCCCCCNC(=O)Nc1ccc(S(=O)(=O)Nc2ccc(CC)cc2)cc1` came in with an inhibition in test [3] of 47%.
The molecule `CCCCCCCNC(=O)Nc1ccc(S(=O)(=O)Nc2ccc(CC(C)(C)N)cc2)cc1` showed an IC50 in test [1] of 97 nM. Besides, the Activity in test [2] worked out at 3%.
In the same order, the values of `Cc1ccccc1NC(=O)Nc1ccc(S(=O)(=O)Nc2ccc(CC(C)(C)N)cc2)cc1` are 161 nM and 1%.
As to `CC(C)(N)Cc1ccc(NS(=O)(=O)c2ccc(NC(=O)NCCc3ccccc3)cc2)cc1`, the IC50 in test [1] was determined as 138 nM. In addition, in test [2], the Activity amounted to 1%.
The molecule `CC(C)(N)Cc1ccc(NS(=O)(=O)c2ccc(NC(=O)NCc3ccccc3)cc2)cc1` had an IC50 in test [1] of 128 nM. Moreover, in test [2], the Activity was found to be 4%.
`CCCCCCNC(=O)Nc1ccc(S(=O)(=O)Nc2ccc(CCN)cc2)cc1` returned an IC50 in test [1] of 272 nM. Besides, the Activity in test [2] stood at 5%.
For orientation: EC50 means the concentration that produces a half-maximal response. Low values mean higher potency in that assay, high ones lower potency in that assay. As for `CCCCCCNC(=O)Nc1ccc(S(=O)(=O)Nc2ccc(CC(C)(C)N)cc2)cc1`, the figures for the IC50 in test [1] and in test [7] were 46 nM and 5200 nM, respectively. Besides, the Activity in test [2] turned out to be 4%. For the same molecule, the EC50 in test [6] is more than 10000 nM.
In the case of `CCCCCCNC(=O)Nc1ccc(S(=O)(=O)Nc2ccc(CC(C)(C)NCC)cc2)cc1`, it took 30 nM to reach half-maximal inhibition in test [1] (IC50). Further, the Activity in test [2] was found to be 1%.
Molecule `CCCCCCNC(=O)Nc1ccc(S(=O)(=O)Nc2ccc(CCCN)cc2)cc1` showed an IC50 in test [1] of 108 nM. In addition, the Activity in test [2] came to 1%.
For `CCCCNC(=O)Nc1ccc(S(=O)(=O)Nc2ccc(CC(C)(C)N)cc2)cc1` the same measures were 474 nM and 1%.
In the case of `CCCCCCNC(=O)Nc1ccc(S(=O)(=O)Nc2ccc(CCC(C)(C)N)cc2)cc1`, the IC50 in test [1] stood at 310 nM. Further, the Activity in test [2] stood at 3%.
In the same order, the values of `CCCCCCNC(=O)Nc1ccc(S(=O)(=O)Nc2ccc(CC(C)(C)CN)cc2)cc1` are 444 nM and 2%.
`CCCCCCNC(=O)Nc1ccc(S(=O)(=O)Nc2ccc(CC(C)(C)NCC(F)(F)F)cc2)cc1`: half-maximal inhibition in test [1] (IC50) was put at 682 nM. In addition, the Activity in test [2] is 1%.
In the same order, the values of `CC(C)(N)Cc1ccc(NS(=O)(=O)c2ccc(NC(=O)Nc3ccc(C(C)(C)C)cc3)cc2)cc1` are 16 nM and 1%.
For `CC(C)(N)Cc1ccc(NS(=O)(=O)c2ccc(NC(=O)Nc3ccccc3)cc2)cc1`, the IC50 in test [1] stood at 263 nM. The Activity in test [2] turned out to be 1%.
In the same order, the values of `CCCCCNC(=O)Nc1ccc(S(=O)(=O)Nc2ccc(CC(C)(C)N)cc2)cc1` are 241 nM and 6%.
As to `CCCCCCNC(=O)Nc1ccc(S(=O)(=O)Nc2ccc(CN)cc2)cc1`, 1720 nM corresponded to half-maximal inhibition in test [1] (IC50). Further, the Activity in test [2] turned out to be 5%.
For `Cc1ccc(NC(=O)Nc2ccc(S(=O)(=O)Nc3ccc(CC(C)(C)N)cc3)cc2)cc1` the same measures were 77 nM and 3%.
For `CCNC(=O)Nc1ccc(S(=O)(=O)Nc2ccc(CC(C)(C)N)cc2)cc1` the same measures were 5620 nM and 4%.
In the case of `CC(C)(N)Cc1ccc(NS(=O)(=O)c2ccc(NC(=O)NC(C)(C)c3cccc4ccccc34)cc2)cc1`, the midpoint of inhibition in test [1], the IC50, lay at 2 nM.
On the same count and under the same terms, with `CCCCCCNC(=O)Nc1ccc(S(=O)(=O)Nc2ccccc2)cc1` the figure was 4300 nM.
Turning to `CCCCCCNC(=O)Nc1ccc(S(=O)(=O)Nc2cccc(CCN)c2)cc1`, the IC50 in test [1] was found to be 625 nM. Further, in test [2], the Activity worked out at 13%.
In the same order, the values of `Cc1cccc(NC(=O)Nc2ccc(S(=O)(=O)Nc3ccc(CC(C)(C)N)cc3)cc2)c1` are 69 nM and 3%.
